Here are results for 8 compounds from ChEMBL document CHEMBL1155655 (2000).

Data set [1] has as its system Leishmania donovani. The experiment in a line: Antileishmanial activity against extracellular Leishmania donovani LV9 infected in C57BL/10ScSn mouse bone marrow-derived macrophages. Format: functional. The following applies: LV9, read-out: ED50.
The nature of data set [2]: Cytotoxicity against C57BL/10ScSn mouse bone marrow-derived macrophages. Format: cell-based, Macrophage.
The next data set deals with Leishmania enriettii. Nature of the data set: Antileishmanial activity against promastigotes of Leishmania enriettii infected in C57BL/10ScSn mouse bone marrow-derived macrophages. Format: functional. Conditions: read-out: ED50.
Data set [3] relates to Leishmania donovani. The experiment in a line: Antileishmanial activity against intracellular Leishmania donovani LV9 infected in C57BL/10ScSn mouse bone marrow-derived macrophages. The class given is functional. Conditions: LV9, read-out: ED50.
The subject of a further data set is Leishmania infantum. The experiment in a line: Antileishmanial activity against promastigotes of Leishmania infantum D.SCH infected in C57BL/10ScSn mouse bone marrow-derived macrophages. The class given is functional, organism-based. The gist of the method: (§1)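 Promastigotes of L. donovani LV9, L. infantum D.SCH (isolated 1995 from an infant visceral leishmaniasis case), L. enriettii and L. major LV39, grown at 25 °C, 5% CO2, humidified, and passaged every 3-4 days. Stocks were kept by animal passage (not L. infantum) and cryopreserved in liquid nitrogen.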

The next data set has as its system Leishmania major. The experiment in a line: Antileishmanial activity against promastigotes of Leishmania major LV39 infected in C57BL/10ScSn mouse bone marrow-derived macrophages. The class given is functional, organism-based. An outline of the steps:
as §1

The next data set concerns A549. Nature of the data set: Cytotoxicity against human A549 cells. The class given is functional, cell-based.
The next data set deals with MCF7. The experiment in a line: Cytotoxicity against human MCF7 cells. The class given is functional, cell-based.
For another data set, the system named is KB. Nature of the data set: Cytotoxicity against human KB cells. Format: functional, cell-based.
A further data set has as its system SK-MEL-30. Nature of the data set: Cytotoxicity against human SK-MEL-30 cells. The class given is functional, cell-based.
A short description of another data set: Toxicity in brine shrimp. Format: organism-based. Conditions: artemia, in vivo.

Structures are written as SMILES. In brackets after ≈: the same amount, converted by molar mass. Activity calls are given as the source filed them. No cut-off for these calls is given here.

Regarding `C=C[C@]1(C)CC[C@]2(C)[C@@H](C1)C(=O)[C@@H](O)[C@@H]1[C@]3(C)CCC[C@@]12OC3=O`, the EC50 was 10.3 µg/mL (≈ 31 µM) with Leishmania donovani [1], greater than 50 µg/mL with Leishmania enriettii and 37.2 µg/mL (≈ 112 µM) with Leishmania donovani [3]. Besides, the midpoint of cytotoxicity in data set [2], the CC50, lay at 19.5 µg/mL (≈ 58.7 µM). The outcome with Leishmania infantum and with Leishmania major was inactive.
As to `C/C=C\C(=O)O[C@@H]1[C@@H](O)[C@H]2O[C@@H]3C=C(C)CC[C@]3(C)[C@]1(C)[C@]21CO1` [8-DIHYDROTRICHOTHECINOL A], the EC50 worked out at 0.11 µg/mL (≈ 0.329 µM) in the data set on A549 (a549), 0.11 µg/mL (≈ 0.329 µM) in the data set with MCF7 (mcf7), 0.1 µg/mL (≈ 0.299 µM) in the data set on KB (kb) and 0.11 µg/mL (≈ 0.329 µM) in the data set with SK-MEL-30 (sk-mel-30).
With `CC(=O)OC[C@]12O[C@]34C=C(C)C(=O)C[C@]3(C)[C@@]1(C)[C@H](O)C[C@H]2O4` [13-ACETOXYLOUKACINOL A], the EC50 with A549 (Homo sapiens, A549) is 26.6 µg/mL (≈ 82.5 µM); in the data set on MCF7 (Homo sapiens, MCF7) it was 15.9 µg/mL (≈ 49.3 µM); in the data set on KB (Homo sapiens, KB), 13.6 µg/mL (≈ 42.2 µM); with SK-MEL-30 (Homo sapiens, SK-MEL-30), 18 µg/mL (≈ 55.8 µM).
For `CC1=C[C@]23O[C@@H]4C[C@@H](O)[C@](C)([C@@]2(C)CC1=O)[C@]4(CO)O3` [LOUKACINOL A], in that order: 21.4 µg/mL (≈ 76.3 µM), 15.8 µg/mL (≈ 56.4 µM), 13.9 µg/mL (≈ 49.6 µM) and 16.4 µg/mL (≈ 58.5 µM).
For `CC1=C[C@]23O[C@@H]4CC[C@](C)([C@@]2(C)CC1=O)[C@]4(CO)O3` [LOUKACINOL B], in that order: 15.2 µg/mL (≈ 57.5 µM), 13.3 µg/mL (≈ 50.3 µM), 11.8 µg/mL (≈ 44.6 µM) and 13.6 µg/mL (≈ 51.5 µM).
On to `C/C=C\C(=O)O[C@@H]1[C@@H](O)[C@H]2O[C@@H]3C=C(C)C(=O)C[C@]3(C)[C@]1(C)[C@]21CO1` [TRICHOTHECINOL A], for which the EC50 with A549 (a549) worked out at 0.021 µg/mL (≈ 0.0603 µM); in the data set on MCF7 (mcf7) it was 0.014 µg/mL (≈ 0.0402 µM); with KB (kb) it was 0.014 µg/mL (≈ 0.0402 µM); with SK-MEL-30 (sk-mel-30), 0.013 µg/mL (≈ 0.0373 µM). Also, in “Toxicity in brine shrimp”, the LC50 was 0.52 µg/mL (≈ 1.49 µM).
As to `C/C=C\C(=O)O[C@@H]1C[C@H]2O[C@@H]3C=C(C)C(=O)C[C@]3(C)[C@]1(C)[C@]21CO1` [TRICHOTHECIN], the EC50 with A549 (a549) is 16 µg/mL (≈ 48.1 µM); in the data set on MCF7 (mcf7), 19 µg/mL (≈ 57.2 µM); in the data set with KB (kb) it was 35 µg/mL (≈ 105 µM); in the data set with SK-MEL-30 (sk-mel-30) it was 14 µg/mL (≈ 42.1 µM). In the data set “Toxicity in brine shrimp”, this compound gave a median lethal concentration (LC50) of 2.2 µg/mL (≈ 6.62 µM).
Regarding `CC1=C[C@H]2O[C@@H]3C[C@@H](O)[C@](C)([C@@]2(C)CC1=O)[C@]31CO1` [TRICHOTHECOLONE], the EC50 is 7.1 µg/mL (≈ 26.9 µM) in the data set with A549 (a549), 10.6 µg/mL (≈ 40.1 µM) in the data set on MCF7 (mcf7), 10.6 µg/mL (≈ 40.1 µM) with KB (kb) and 8.6 µg/mL (≈ 32.5 µM) in the data set with SK-MEL-30 (sk-mel-30).
